In assay [1] the test system is HCT-15. The experiment in a line: Cytotoxicity against human HCT15 cells. The class given is functional. In a few lines:
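Tested in the NCI in vitro antitumor screening protocol across a tumor cell line panel. GI₅₀ is the concentration producing a 50% reduction in cell growth.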

Assay [2] relates to MDA-MB-231. The experiment in a line: Cell cycle arrest in human MDA-MB-231 cells assessed as accumulation of >4N cells at 27.0 uM after 72 hrs by flow cytometry. Type of assay: functional.

Here are results for 1 compound from ChEMBL document CHEMBL1149910, “2-(6-aryl-3(Z)-hexen-1,5-diynyl)anilines as a new class of potent antitubulin agents” (J Med Chem, 2008).

`Nc1ccccc1C#C/C=C\C#Cc1ccccc1C(F)(F)F`: it took 1260 nM to inhibit growth in assay [1] by half (GI50). The Activity in assay [2] stood at 12.8%.
